The text below walks through data of article PMC4846294 (Bioorganic & medicinal chemistry, 2016).

Entries after “also recorded” stand apart in the source; their conditions may differ. Like-named read-outs stand apart in the source and are kept apart here. Marks after values point to notes of the source that are not given here. Some results are limits rather than exact numbers.

In data set [1] the target is T1, LAP (from porcine kidney microsomes) (Sus scrofa, UniProt P15145).
T1 sequence (P15145 1-963): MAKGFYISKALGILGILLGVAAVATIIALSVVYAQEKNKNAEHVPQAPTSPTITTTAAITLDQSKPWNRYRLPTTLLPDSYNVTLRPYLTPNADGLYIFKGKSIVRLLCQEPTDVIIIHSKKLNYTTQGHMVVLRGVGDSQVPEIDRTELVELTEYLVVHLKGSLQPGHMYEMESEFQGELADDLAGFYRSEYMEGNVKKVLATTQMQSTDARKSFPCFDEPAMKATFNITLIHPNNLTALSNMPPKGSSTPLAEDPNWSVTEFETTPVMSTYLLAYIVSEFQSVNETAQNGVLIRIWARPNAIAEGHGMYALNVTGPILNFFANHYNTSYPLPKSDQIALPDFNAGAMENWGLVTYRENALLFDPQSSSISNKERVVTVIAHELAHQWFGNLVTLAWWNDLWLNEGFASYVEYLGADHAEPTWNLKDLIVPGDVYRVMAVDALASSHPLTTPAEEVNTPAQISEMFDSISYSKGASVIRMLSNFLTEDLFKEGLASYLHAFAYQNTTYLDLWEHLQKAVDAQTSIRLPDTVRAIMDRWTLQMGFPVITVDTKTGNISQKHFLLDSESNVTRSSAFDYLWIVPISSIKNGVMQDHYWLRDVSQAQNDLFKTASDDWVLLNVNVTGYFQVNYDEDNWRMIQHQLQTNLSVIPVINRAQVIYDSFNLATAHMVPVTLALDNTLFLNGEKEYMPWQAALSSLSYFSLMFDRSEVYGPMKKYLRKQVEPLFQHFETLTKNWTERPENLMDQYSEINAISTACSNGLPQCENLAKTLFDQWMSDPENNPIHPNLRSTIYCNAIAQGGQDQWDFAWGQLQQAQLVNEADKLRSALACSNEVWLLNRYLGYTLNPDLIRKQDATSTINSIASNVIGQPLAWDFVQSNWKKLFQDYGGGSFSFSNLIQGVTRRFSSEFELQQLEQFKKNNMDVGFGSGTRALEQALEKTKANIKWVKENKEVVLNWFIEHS
Briefly: In vitro LAP cleavage assay. The format is in vitro ADME. The conditions noted are these: for % Cleavage by LAP: area ratio of parent drug and prodrug (HPLC); for % Cleavage by LAP / Specific Activity of LAP: pH 7.2, 37 °C; for Cleavage rate relative to corresponding serinamide analogue: glycinamide versus serinamide prodrug of the same isomer; for Specific Activity of LAP: rate study.

Data set [2] concerns DU-145 (prostate). Briefly: SRB cytotoxicity assay, DU-145. The format is cell-based, human. The note with it: read-out: GI50 SRB Assay DU-145; 48 h treatment; average of n ≥ 3. A general note: Sulforhodamine B stains cellular protein and so reports cell mass.
The test system of data set [3] is NCI-H460 (lung). Briefly: SRB cytotoxicity assay, NCI-H460. It counts as cell-based, human. The note with it: read-out: GI50 SRB Assay NCI-H460; 48 h treatment; average of n ≥ 3.
The subject of data set [4] is human cancer cell lines [SK-OV-3 (ovarian), NCI-H460 (lung), and DU-145 (prostate)]. Briefly: SRB cytotoxicity, stated across all three cell lines. The conditions noted are these: for GI50 values described in words: parent drugs, three cell lines. It counts as cell-based.
Data set [5] has as its system tubulin. Briefly: Colchicine binding assay. The note with it: inhibitor 5 μM; 1.0 μM tubulin, 5.0 μM [3H]colchicine.
Data set [6] concerns SK-OV-3 (ovarian). Briefly: SRB cytotoxicity assay, SK-OV-3. It counts as cell-based, human. The conditions noted are these: read-out: GI50 SRB Assay SK-OV-3; 48 h treatment; average of n ≥ 3.
Data set [7] concerns HUVECs. Briefly: In vitro HUVEC tubule disruption assay. The note with it: for Disruption of capillary-like network of tubules (HUVECs): concentration of 0.1 μM; for Disruption of HUVEC tubular network on matrigel: concentration of 1.0 μM. It counts as cell-based, human. In a few lines:
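HUVECs (124,000 cells in M200 growth factors) plated on Matrigel (9.5 mg/mL) that had been pre-set 60 min at 37 °C; cells incubated 16 h at 37 °C to form tubule network. Test compound then added at 0.01, 0.1 or 1.0 μM. Network photographed, 9 fields/well, 40x objective.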

The test system of data set [8] is MDA-MB-231-luc human breast tumor. Briefly: In vivo dynamic bioluminescence imaging. The arrangement: species or system SCID mice. The note with it: 2 h post treatment.
Data set [9] has as its system NCI-H460 (lung). The note with it: read-out: GI50 SRB Assay NCI-H460; cited from earlier work.
Data set [10] relates to SK-OV-3 (ovarian). The conditions noted are these: read-out: GI50 SRB Assay SK-OV-3; cited from earlier work.
The subject of data set [11] is DU-145 (prostate). The conditions noted are these: read-out: GI50 SRB Assay DU-145; cited from earlier work.
Data set [12] deals with purified bovine brain tubulin. The note with it: read-out: Inhibition of Tubulin Polymerization IC50; cited from earlier work.
For data set [13], the system named is tubulin. The note with it: inhibitor 5 μM; cited from earlier work.
Data set [14] relates to HUVECs. The note with it: cited from earlier work.

On to `COc1ccc2c(c1NC(=O)[C@@H](N)CO)CCCC=C2c1cc(OC)c(OC)c(OC)c1.Cl` [Compound 39, (S)-2-Amino-3-hydroxy-N-(3-methoxy-9-(3,4,5-trimethoxyphenyl)-6,7-dihydro-5H-benzo[7]annulen-4-yl)propanamide hydrochloride], for which the “% Cleavage by LAP” value in data set [1] is less than 10%. In addition, the GI50 in the data set with DU-145 (prostate) [2] came out at 69.4 ± 31.3 µM; in the data set on NCI-H460 (lung) [3], 53.8 ± 0.864 µM.

In the case of `COc1ccc(/C=C/c2cc(OC)c(OC)c(OC)c2)c(NC(=O)CN)c1.Cl` [Compound 18, (E)-2-amino-N-(5-methoxy-2-(3,4,5-trimethoxystyryl)phenyl)acetamide hydrochloride], in [1], the “Cleavage by LAP (in words)” value was “quantitative cleavage; also recorded: quantitatively cleaved”, the “% Cleavage by LAP” value came to 100% and the “Cleavage rate relative to corresponding serinamide analogue” value is “more than 100 times”. The “Cytotoxicity against selected human cancer cell lines (in words)” value in data set [4] is recorded as “more cytotoxic than the corresponding serinamide AAPC 17”.

As to `COc1ccc(/C=C\c2cc(OC)c(OC)c(OC)c2)c(NC(=O)CN)c1.Cl` [Compound 16, (Z)-2-amino-N-(5-methoxy-2-(3,4,5-trimethoxystyryl)phenyl)acetamide hydrochloride], in [1], the “Cleavage by LAP (in words)” value was “quantitative cleavage; also recorded: quantitatively cleaved”, the “% Cleavage by LAP” value is recorded as 100%, the “Cleavage rate relative to corresponding serinamide analogue” value was 150 times and the “Specific Activity of LAP” value is on record as 180 μM/min/enzyme unit. Also, the “Cytotoxicity against selected human cancer cell lines (in words)” value in [4] is listed as “significant cytotoxicity”.

Regarding `COc1ccc(/C=C\c2cc(OC)c(OC)c(OC)c2)c(NC(=O)[C@@H](N)CO)c1.Cl` [Compound 15, (S,Z)-2-amino-3-hydroxy-N-(5-methoxy-2-(3,4,5-trimethoxystyryl)phenyl)propanamide hydrochloride], in data set [1], the “Cleavage by LAP (in words)” value is “effectively cleaved” and the “Specific Activity of LAP” value is recorded as 1.2 μM/min/enzyme unit. For the same molecule, in [4], the “Cytotoxicity against selected human cancer cell lines (in words)” value was “significant cytotoxicity”.

Consider “(Z)-2-(2'-Methoxy-4'-aminophenyl)-1-(3,4,5-trimethoxyphenyl)ethene hydrochloride [Compound 9]”, for which the GI50 with DU-145 (prostate) [2] amounted to 0.0285 ± 0.0232 µM; in the data set with SK-OV-3 (ovarian) [6] it was 0.00735 ± 0.0035 µM; in the data set with NCI-H460 (lung) [3] it was 0.0263 ± 0.0161 µM. The “Inhibition of Colchicine Binding (% Inhibition±SD)” value in the data set on tubulin [5] amounted to 75±0.90%.

For `COc1ccc(/C=C\c2cc(OC)c(OC)c(OC)c2)c(N)c1N` [Compound 8, (Z)-2-(2′,3′-Diamino-4′-methoxyphenyl)-1-(3,4,5-trimethoxyphenyl)ethene], the “GI50 values described in words” value in data set [4] is “highly potent”. For the same molecule, in the data set on HUVECs [7], the “Disruption of capillary-like network of tubules (HUVECs)” value is “significant disruption” and the “Disruption of HUVEC tubular network on matrigel” value is on record as “extensive disruption”.

For `COc1ccc(/C=C\c2cc(OC)c(OC)c(OC)c2)c(N)c1N.Cl` [Compound 10, (Z)-2-(2′,3′-Diamine hydrochloride-4′-methoxyphenyl)-1-(3,4,5-trimethoxyphenyl)ethene], in the data set with HUVECs [7], the “Disruption of capillary-like network of tubules (HUVECs)” value is reported as “significant disruption” and the “Disruption of HUVEC tubular network on matrigel” value is “extensive disruption”. Moreover, in data set [8] (80 mg/kg ip, 17 min time-point), the “Reduction in light emission (BLI) relative to baseline” value was “approximately 95%”. In data set [8] (80 mg/kg), the “Reduction in bioluminescence compared to saline control” value is listed as “greater than 95%”.

Regarding `COc1ccc(/C=C\c2cc(OC)c(OC)c(OC)c2)c(O)c1O` [CA1, combretastatin A-1], the figures for the GI50 in the data set with NCI-H460 (lung) [9], with SK-OV-3 (ovarian) [10] and with DU-145 (prostate) [11] were 0.0153 ± 0.0158 µM, 0.0384 ± 0.0242 µM and 0.0326 ± 0.0173 µM, respectively. In addition, the half-inhibitory concentration (IC50) – broadly, the point on the concentration scale where inhibition reaches its midpoint – in data set [12] is 1.9 µM. For the same molecule, the “Inhibition of Colchicine Binding (% Inhibition±SD)” value in the data set with tubulin [13] is 99.6±0.7^b %.

Take `COc1ccc2c(c1N)CCCC=C2c1cc(OC)c(OC)c(OC)c1` [Compound 33, 1-Amino-2-methoxy-5-(3’,4’,5’-trimethoxyphenyl)-benzosuber-5-ene]: the “GI50 values described in words” value in data set [4] is listed as “highly potent”. For the same molecule, the “HUVEC tubule disruption and cell rounding effect” value in the data set on HUVECs [14] (0.1 μM) was “significant tubule disruption and cell rounding effect”; in the data set with HUVECs [14] (1 μM), “greatly enhanced”. In addition, the “HUVEC tube disruption and cell rounding capability” value with HUVECs [14] is listed as “robust tubule disruption”.
